Assay results from ChEMBL document CHEMBL1268876, “Intrinsic electrophilicity of the 4-methylsulfonyl-2-pyridone scaffold in glucokinase activators: role of glutathione-S-transferases and in vivo quantitation of a glutathione conjugate in rats” (Bioorg Med Chem Lett, 2010).

Tests used:
[1] = Chemical stability assessed as formation of compound 2 in pH 7.4 phosphate buffer in presence of 5 mM GSH for 60 mins at 37 degC at 10 uM by UV chromatography; assay type: physicochemical; details: pH 7.4, 1 h
Procedure, shortened: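 Test compound at 10 µM in 0.1 M phosphate buffer, pH 7.4, with or without 5 mM GSH, 60 min at 37 °C in a shaking water bath open to air. Stopped with ice-cold acetonitrile containing 0.1% formic acid, then centrifuged. Supernatant analyzed by LC–MS/MS and UV (300 nm) on a C18 column with an ammonium formate/acetonitrile gradient.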

Liver microsomes [2] = test: Metabolic stability in human liver microsomes assessed as formation of compound at 10 uM in presence of 5 mM GSH and 1.3 mM NADPH by UV chromatography; assay type: ADME, Microsome
Procedure, shortened: (§1)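 Test compound at 10 µM with 5 mM GSH in human liver microsomes (NADPH-supplemented or not), human liver cytosol, or human placental GST. Incubated 60 min at 37 °C in a shaking water bath open to air; microsomal and cytosolic reactions started by adding the matrix. Controls lacked NADPH and/or GSH. Quenched with ice-cold acetonitrile containing 0.1% formic acid, then centrifuged. Supernatant analyzed by LC–MS/MS with UV detection at 300 nm.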

[3] = Metabolic stability in human liver cytosol assessed as formation of compound at 10 uM in presence of 5 mM GSH and 1.3 mM NADPH by UV chromatography; assay type: ADME; procedure, shortened: as §1
[4] = Metabolic stability in presence of human placental GST assessed as formation of compound at 10 uM in presence of 5 mM GSH and 1.3 mM NADPH by UV chromatography; assay type: ADME; procedure, shortened: as §1
Liver microsomes [5] = test: Metabolic stability in human liver microsomes assessed as formation of compound at 10 uM in presence of 5 mM GSH and in absence of NADPH by UV chromatography; assay type: ADME, Microsome; procedure, shortened: as §1

Row | SMILES | Stability [1] | Stability (Liver microsomes [2]) | Stability [3] | Stability [4] | Stability (Liver microsomes [5])
1 | Cc1cnc(NC(=O)[C@H](CC2CCCC2)n2ccc(S(C)(=O)=O)cc2=O)cn1 | Unstable | Unstable | Unstable | Unstable | Unstable
2 | Cc1cnc(NC(=O)[C@H](CC2CCCC2)n2ccccc2=O)cn1 | Stable | Stable | Stable | Stable | Stable
3 | Cc1cnc(NC(=O)[C@H](CC2CCCC2)n2cc(S(C)(=O)=O)ccc2=O)cn1 | Stable | Stable | Stable | Stable | Stable
4 | Cc1cnc(NC(=O)[C@H](CC2CCCC2)n2cccc(S(C)(=O)=O)c2=O)cn1 | Stable | Stable | Stable | Stable | Stable
5 | Cc1cnc(NC(=O)[C@H](CC2CCCC2)n2ccc(Br)cc2=O)cn1 | Stable | Stable | Unstable | Unstable | Stable
